High-throughput results: PubChem, several laboratories
Compounds with a hit are over-represented: about 1.1% of the library has one in this group of screens.
Arr AP2 block = human beta-arrestin and AP2 interaction inhibition; AID 504490; actives 0.31% (n = 340,000); inhibition, % at 10 µM; FITC-arrestin peptide / GST-AP2 beads, flow cytometry; AP2 beta2 appendage carries R879A mutation;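 active = inhibition above a set limit, near 3 SD of compounds lacking own fluorescence, cut at about 54% in these data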
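system = GST-tagged AP2 beta2-adaptin appendage (R879A) on 4 µm glutathione beads | reagent = FITC-labelled arrestin peptide probe, 50 nM final | schedule = compound with beads 12 min RT, then probe 1 h RT | signal = HyperCyt-sampled flow cytometry, FL1 channel, ex 488/em 535 nm | read-out = percent response from loss of bead-bound FITC fluorescence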
GASC-1 inh = inhibitors of human GASC-1 (JMJD2C) demethylase | Q9H3R0 | GST-JMJD2C(1-420) H3K9me3 demethylation, DELFIA europium | inhibition, % at 2.35 µM | actives 0.069% (n = 330,000) | AID 2099;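 active = more than half of a compound's replicate wells show inhibition beyond 50%, single wells judged on their own value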;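 note: signal counts dimethyl H3K9 product captured on neutravidin plate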
SENP1 inh = inhibitors of human SENP1 SUMO protease catalytic domain; inhibition, % at 10 µM; AID 624204; actives 0.21% (n = 360,000); recombinant SENP1 catalytic domain, CyPet-SUMO1-YPet FRET cleavage; Q9P0U3;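 active = inhibition at least 30% at 10 µM, raw YFP signal under a set limit, fluorescence ratio 0.5 to 1.5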
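System: Recombinant human SENP1 catalytic domain, His6-tagged | Incubation: Enzyme reaction for 50 min at room temperature, dark | Medium: Tris pH 8 with BME, BSA, NP40 and catalase | Also added: 25 nM SUMO1 FRET substrate | Compound: 10 µM single point, 0.5% DMSO | Measured by: FRET fluorescence in CFP and YFP emission channels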
FAS-TE inh = FAS thioesterase (human) inhibition | actives 0.67% (n = 360,000) | inhibition, % at 15 µM | P49327 | recombinant FAS-TE, OMFH fluorogenic substrate, fluorescence endpoint;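 active = compounds whose normalised, plate-corrected inhibition of enzyme fluorescence in the single-dose primary screen is 50% or more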
FAS-TE inh conf = confirmation of human fatty acid synthase thioesterase inhibitors; shares compounds with FAS-TE inh; recombinant FAS-TE, OMFH fluorogenic substrate, fluorescence; inhibition, % at 15 µM; actives 45% (n = 2,300); AID 624325;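 active = compounds inhibiting the enzyme by at least 50% at 15 µM in any one of the replicates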
Numbers stand for hits; - = inactive; . = not tested or not shown.

SMILES	Arr AP2 block	GASC-1 inh	SENP1 inh	FAS-TE inh	FAS-TE inh conf
COc1ccc(/C=C(\NC(=O)c2ccc([N+](=O)[O-])cc2)C(=O)NCCCN2CCOCC2)cc1	-	-	-	76	79
NC(=O)[C@H]1CC2(CC(c3cccc(NC(=O)CC(c4ccccc4)c4ccccc4)c3)=NO2)CN1C(=O)c1ccccc1C(=O)c1ccccc1 (stereo not given in full)	-	-	-	75.3	-
COC(=O)c1ccc(CSc2nc(C(F)F)cc(C)c2C#N)o1	-	-	-	53	43
CCCN1CCC(=O)N([C@H](CSc2ccc(C)cc2)c2ccccc2)CC1	-	-	-	-	.
COc1ccc(OCCOCCN2CCc3ccccc3C2)cc1	-	-	-	-	.
COc1ccc(N2C(=O)N3[C@H](c4ccc(Br)cc4)[C@@H]4C(=O)N(C(C)(C)C)C(=O)[C@@H]4[C@]3(Cc3ccccc3)C2=O)cc1	-	-	-	71.0	-
O=c1c2ccccc2c(C=Nc2cccc(S(=O)(=O)NC3=NCCCCC3)c2)c(O)n1Cc1ccccc1	-	-	-	65	-
Cc1ccc(N2C(=O)C3CC(c4ccccc4)=C4C5C=CC(C6C(=O)N(c7ccc(C)cc7)C(=O)C56)C4C3C2=O)cc1 (stereo not given)	-	-	-	84.8	-
COc1ccc(-c2csc(N3CCN(S(=O)(=O)c4ccc5c(c4)NC(=O)CO5)CC3)n2)cc1	-	-	-	-	.
Cc1cccn2c(=O)c3cc(C#N)c(=NC(=O)c4cccs4)n(CC(C)C)c3nc12	-	-	-	-	.
Cc1ccccc1CN1C(=O)CS/C1=N/N=C/c1ccco1	-	-	-	-	.
O=C(c1ccc(O)cc1)c1ccc(O)cc1O	-	-	-	-	.
Cc1ccc(S(=O)(=O)NCCSCc2ccco2)cc1	-	-	-	-	.
COC(=O)C1=C(C)N(Cc2ccco2)C(=O)/C1=C\c1ccc([N+](=O)[O-])cc1	-	-	-	-	.
O=C(Nc1cccc(C(=O)O)c1)/C(=C\c1cccc([N+](=O)[O-])c1)NC(=O)c1ccc(Br)cc1	.	.	-	69.2	75.4
C[C@]12C(=O)N(c3ccc(C(F)(F)F)cc3)C(=O)N1[C@@H]1c3ccccc3OC[C@@H]1[C@H]2c1ccccc1	-	-	-	60	-
CCN(c1ccccc1)S(=O)(=O)c1ccc(NC(=O)c2nc(S(C)(=O)=O)ncc2Cl)cc1	-	-	-	58	61
CC(=O)Nc1cccc(/C(C)=N/NC(=O)c2ccc(O)cc2)c1	-	-	-	-	.
Cc1ccc(-c2cn(-c3ccccc3F)c(=S)[nH]2)cc1	-	-	-	-	.
C[C@@H](NC(=O)c1[nH]cnc1C(=O)Nc1ccc(Cl)cc1)c1ccccc1	-	-	-	64	63
COc1ccccc1CN(C)C(=O)CNC(=O)c1cccc(Cl)c1	-	-	-	-	.
CC(=O)Nc1ccc(C=NNc2ccc([N+](=O)[O-])cc2S(=O)(=O)Nc2ccccc2C(=O)O)cc1	-	-	-	-	.
O=C(Cn1cnc2cc([N+](=O)[O-])ccc2c1=O)N(Cc1ccccc1)C1CCS(=O)(=O)C1 (stereo not given)	-	-	-	57	-
Cc1nc2cc(C(F)(F)F)ccc2n1CCNc1nc(-c2ccc([N+](=O)[O-])c(Cl)c2)cs1	-	-	-	52	-
COc1ccc(-c2nnc(SCc3ccc(C(=O)O)cc3)o2)cc1OC	-	-	-	-	.
SMILES	Arr AP2 block	GASC-1 inh	SENP1 inh	FAS-TE inh	FAS-TE inh conf
Cn1c(SCC(=O)c2ccc(O)c(O)c2)nnc1-c1cccs1	-	-	-	-	.
Cc1noc(C)c1C(=O)OC(C)C(=O)Nc1ccc([N+](=O)[O-])cc1C(F)(F)F (stereo not given)	.	.	-	-	.
CCCCN(CC)CCCNC(=O)c1cn(CC(C)C)c(=O)c2c1c1ccccc1n2C	-	-	-	-	.
CC(C)CSc1ncc(-c2cccc(C(F)(F)F)c2)cn1	-	-	-	51.3	49.3
CC(C)C(=O)C1=Cc2cccc([N+](=O)[O-])c2OC1N1CCOCC1 (stereo not given)	-	-	-	-	.
Cn1c(N)c(C(=O)CSc2ccccn2)c(=O)n(C)c1=O	-	-	-	-	.
CCOC(=O)C1=C(COC(=O)CNC(=O)c2cccc(C)c2)NC(=O)NC1C (stereo not given)	-	-	-	-	.
Cc1ccc(NC(=O)c2cc([N+](=O)[O-])ccc2N2CCCC2)cc1	-	-	-	66	42
CCc1ccc(Nc2n[n+](-c3ccccc3)c(-c3ccc(N(CC)CC)cc3)s2)cc1	-	-	-	-	.
Cc1cccc([C@@H]2[C@@H]3C(=O)N(Cc4ccccc4)C(=O)[C@@H]3[C@]3(CC(C)C)C(=O)N(c4cccc(Cl)c4)C(=O)N23)c1	-	-	-	72	-
O=C(N/C(=C\c1ccc(Br)cc1)C(=O)N1CCOCC1)c1ccc([N+](=O)[O-])cc1	-	-	-	91	93
O=C1c2ccc(Cl)cc2S(=O)(=O)c2cccc(C(=O)N3CCN(c4ncc(Br)cn4)CC3)c21	-	-	-	68	-
O=c1c2ccccc2nc(/C=C/c2c[nH]c3ccccc23)n1CCO	-	-	-	-	.
CCOC1=C2[C@H](c3ccc(C)cc3)N(S(=O)(=O)c3ccc(C)cc3)C[C@H]2n2c(=O)n(-c3ccccc3)c(=O)n2C1	.	.	-	-	.
COc1ccc(-c2ccc3c(c2)S(=O)(=O)c2cccc(C(=O)N4CCN(c5c(Cl)cncc5Cl)CC4)c2C3=O)cc1OC	-	.	51	68	-
O=C(COC(=O)c1cccc([N+](=O)[O-])c1)NCc1cccs1	-	-	-	51.5	62.8
COc1ccc(/C=N/NC(=O)c2ccc(NC(=O)c3cccc([N+](=O)[O-])c3)cc2)c(C(=O)O)c1OC	-	-	-	-	.
Cc1ccc(NC(=O)c2ccccc2)cc1	-	-	-	-	.
COc1ccc(N2C(=O)C3ON(C4SC(=S)N(C)C4(C)C)C(c4ccc([N+](=O)[O-])cc4)C3C2=O)cc1 (stereo not given)	-	-	-	-	.
O=[N+]([O-])c1cc(-c2csc(NCCc3nc4cc(C(F)(F)F)ccc4n3CCCO)n2)ccc1Cl	-	-	-	81	70
COc1cccc(N2CCc3c(C)nc4ccc(Cl)cc4c32)c1	-	-	-	-	.
Clc1ccccc1Nc1nc2ccccc2o1	-	-	-	-	.
N#Cc1cccnc1N1CCN(C(=O)c2cccc3c2C(=O)c2ccc(-c4ccc(Cl)c(C(F)(F)F)c4)cc2S3(=O)=O)CC1	-	.	-	80	-
COc1ccc(C2c3c(ccc4ccccc34)Oc3ncn4nc(-c5ccco5)nc4c32)cc1OC (stereo not given)	-	-	-	-	.
COc1cccc(NC(=S)NC2CC(C)CC(C)(C)C2)c1 (stereo not given)	.	.	-	-	.
c1cc(-c2nsc(-c3ccncc3)n2)ccn1	-	-	-	-	.
COc1ccc(-c2cc3nc4c(c(N5CCC6(CC5)OCCO6)n3n2)CCC4)cc1	-	-	-	50.8	-
Cc1cc(-c2ccc(/C=N/n3cnnc3)o2)c(C)c([N+](=O)[O-])c1	-	-	-	59.6	39.3
